pIC50: −log10 of the molar value.
How the values were obtained:
Rattus norvegicus [1] = test: Oral bioavailability in rat at 2 mg/kg; assay type: ADME, organism-based; details: in vivo
[2] = Volume of distribution in rat at 1 mg/kg, iv; assay type: ADME, organism-based; set-up: dose 1 mg/kg, route intravenous; details: in vivo
[3] = Cmax in rat at 2 mg/kg, po; assay type: ADME, organism-based; set-up: dose 2 mg/kg, route oral; details: in vivo
[4] = molecular target: Mitogen-activated protein kinase 10 (Homo sapiens, UniProt P53779); test: Inhibition of JNK3 by HRTF
Sequence of Mitogen-activated protein kinase 10 (P53779 whole entry): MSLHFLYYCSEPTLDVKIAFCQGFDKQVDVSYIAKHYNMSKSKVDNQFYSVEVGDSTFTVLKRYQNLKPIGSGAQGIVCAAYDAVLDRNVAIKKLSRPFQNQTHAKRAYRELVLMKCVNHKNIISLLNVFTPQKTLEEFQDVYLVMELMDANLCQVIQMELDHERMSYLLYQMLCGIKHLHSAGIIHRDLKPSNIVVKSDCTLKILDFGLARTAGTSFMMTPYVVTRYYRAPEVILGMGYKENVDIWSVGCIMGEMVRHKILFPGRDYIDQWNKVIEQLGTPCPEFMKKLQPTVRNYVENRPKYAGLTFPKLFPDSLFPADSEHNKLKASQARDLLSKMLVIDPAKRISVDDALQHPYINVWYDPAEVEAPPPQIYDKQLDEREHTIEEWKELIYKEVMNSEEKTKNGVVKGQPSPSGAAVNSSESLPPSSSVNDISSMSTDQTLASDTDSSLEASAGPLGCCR
How it was run: (§1)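 HTRF kinase assay with final concentrations of 0.1 nM JNK1 or 0.3 nM JNK3, 0.4 nM biotinylated-ATF2 substrate and 1 mM ATP. Phospho-Thr71-ATF-2 was detected with a Europium-cryptate anti-phospho-Thr71-ATF-2 antibody, with streptavidin-allophycocyanin-XL as acceptor. A 10-point dose-response was run in duplicate and fit to a four-parameter logistic. JNK3 values are means of four or more experiments; JNK1 values are means of two or more.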

[5] = Drug level in mouse brain at 10 mg/kg, ip after 2 hrs; assay type: ADME, organism-based; set-up: dose 10 mg/kg, route intraperitoneal; details: read-out: Drug uptake
How it was run: (§2)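 Mouse dosed at 10 mg/kg ip. Brain and plasma concentrations (µM) were measured at 2 h.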

[6] = Drug level in mouse plasma at 10 mg/kg, ip after 2 hrs; assay type: ADME, organism-based; set-up: dose 10 mg/kg, route intraperitoneal; details: read-out: Drug uptake; how it was run: as §2
Rattus norvegicus [7] = test: Half life in rat at 1 mg/kg, iv; assay type: ADME, organism-based; set-up: dose 1 mg/kg, route intravenous; details: in vivo
[8] = molecular target: Mitogen-activated protein kinase 8 (Homo sapiens, UniProt P45983); test: Inhibition of JNK1 by HRTF; how it was run: as §1
Sequence of Mitogen-activated protein kinase 8 (P45983 whole entry): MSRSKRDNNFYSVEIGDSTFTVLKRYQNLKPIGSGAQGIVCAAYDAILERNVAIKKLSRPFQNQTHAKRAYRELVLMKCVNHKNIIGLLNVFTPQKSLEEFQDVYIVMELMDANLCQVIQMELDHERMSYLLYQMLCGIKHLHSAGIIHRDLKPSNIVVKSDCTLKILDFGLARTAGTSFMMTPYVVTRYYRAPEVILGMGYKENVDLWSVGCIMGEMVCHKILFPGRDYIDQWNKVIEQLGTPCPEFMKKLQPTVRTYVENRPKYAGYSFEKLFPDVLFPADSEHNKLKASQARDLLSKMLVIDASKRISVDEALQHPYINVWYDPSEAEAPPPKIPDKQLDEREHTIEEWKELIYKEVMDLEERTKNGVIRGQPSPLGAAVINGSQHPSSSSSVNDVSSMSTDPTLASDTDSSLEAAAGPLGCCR

[9] = AUC in rat at 2 mg/kg, po; assay type: ADME, organism-based; set-up: dose 2 mg/kg, route oral; details: plasma

Structure (SMILES)	pIC50 [4]	concentration at 2 h [5] [µM]	concentration at 2 h [6] [µM]	further results
Cn1cc(-c2ccc3cnc(Nc4ccc(-n5cnc(N6CCOCC6)n5)cc4)nc3c2)cn1	7.05	7.17	17.8	F (Rattus norvegicus [1]): 28%; Vd [2]: 0.8 L/kg; Cmax [3]: 0.7 µM; t1/2 (Rattus norvegicus [7]): 3 h; pIC50 [8]: 7.30; AUC [9]: 6.3 µM·h
c1cc(-n2cnc(N3CCOCC3)n2)ccc1Nc1ncc2ccc(-c3cnoc3)cc2n1	6.15			
c1cc(-n2cnc(N3CCOCC3)n2)ccc1Nc1ncc2ccc(N3CCOCC3)cc2n1	5.36			
c1cncc(-c2ccc3cnc(Nc4ccc(-n5cnc(N6CCOCC6)n5)cc4)nc3c2)c1	6.68	8.1	26.7	
Cc1ccc(-c2ccc3cnc(Nc4ccc(-n5cnc(N6CCOCC6)n5)cc4)nc3c2)cn1	6.14			
c1ccc(-c2ccc3cnc(Nc4ccc(-n5cnc(N6CCOCC6)n5)cc4)nc3c2)cc1	< 4.70			
COc1ccc(-c2cccc3cnc(Nc4ccc(-n5cnc(N6CCOCC6)n5)cc4)nc23)cc1F	7.15	1.5	6.1	pIC50 [8]: 7.05
COc1ccc(-c2cccc3cnc(Nc4ccc(-n5cnc(C)n5)cc4)nc23)cc1F	7.10	7.6	10.3	
COc1ccc(-c2cccc3cnc(Nc4ccc(-n5cnc(-c6ccccn6)n5)cc4)nc23)cc1F	7.05			
Cc1ccc(-c2cccc3cnc(Nc4ccc5c(c4)OCO5)nc23)cn1	7.22	1.06	0.78	
Cc1ccc(-c2cccc3cnc(Nc4ccc(F)cc4)nc23)cn1	6.77			
Cc1ccc(-c2cccc3cnc(Nc4ccc(C(=O)N5CCOCC5)cc4)nc23)cn1	7.05			
CC(C)n1cc(-c2ccc3cnc(Nc4ccc(-n5cnc(N6CCOCC6)n5)cc4)nc3c2Cl)cn1	7.20	7.2	4.3	
Cn1cc(-c2ccc3cnc(Nc4ccc(-n5cnc(N6CCOCC6)n5)cc4)nc3c2C(F)(F)F)cn1	6.72	5.6	8.3	

More lines, in order of rising pIC50 [4], values ahead:

pIC50 [4]	concentration at 2 h [5] [µM]	concentration at 2 h [6] [µM]	Structure (SMILES)	further results
7.22	1.37	13.1	Cn1cc(-c2ccc3cnc(Nc4ccc(-n5cnc(-c6ccccn6)n5)cc4)nc3c2)cn1	pIC50 [8]: 7.00
7.22	12.7	5.2	c1ccc(-c2cccc3cnc(Nc4ccc(-n5cnc(N6CCOCC6)n5)cc4)nc23)cc1	pIC50 [8]: 7.30
7.30	1.31	42.9	c1cc(-n2cnc(N3CCOCC3)n2)ccc1Nc1ncc2ccc(-c3cn[nH]c3)cc2n1	pIC50 [8]: 7.40
7.30			Cc1ccc(-c2ncn(-c3ccc(Nc4ncc5ccc(-c6cn[nH]c6)cc5n4)cc3)n2)cn1	
7.30			Cc1ccc(-c2cccc3cnc(NC4CCC(O)CC4)nc23)cn1 (stereo not given)	
7.40	8.3	10.4	Cn1cc(-c2ccc3cnc(Nc4ccc(-n5cnc(N6CCOCC6)n5)cc4)nc3c2Cl)cn1	F (Rattus norvegicus [1]): 19%; Vd [2]: 1.4 L/kg; Cmax [3]: 0.3 µM; t1/2 (Rattus norvegicus [7]): 3 h; AUC [9]: 2.3 µM·h
7.52	0.15	2.7	Cc1ccc(-c2cccc3cnc(Nc4ccc(-n5cnc(N6CCOCC6)n5)cc4)nc23)cn1	
7.52	0.23	2.31	Cc1ccc(-c2cccc3cnc(Nc4ccc(-n5cnc(C)n5)cc4)nc23)cn1	
7.52			Cc1ccc(-c2cccc3cnc(N[C@H]4CC[C@@H](C(=O)N5CCCC5)CC4)nc23)cn1	
7.70	0.23	2.2	Cn1cc(-c2cccc3cnc(Nc4ccc(-n5cnc(N6CCOCC6)n5)cc4)nc23)cn1	pIC50 [8]: 8.00
7.70	4.5	5	Cc1ncn(-c2ccc(Nc3ncc4cccc(-c5nccs5)c4n3)cc2)n1	pIC50 [8]: 8.00
7.70	5	10.6	Cn1cc(-c2ccc3cnc(Nc4ccc(-n5cnc(N6CCOCC6)n5)cc4)nc3c2C2CC2)cn1	
8.00	7.6	7.4	Cc1c(-c2cnn(C)c2)ccc2cnc(Nc3ccc(-n4cnc(N5CCOCC5)n4)cc3)nc12	
8.00	1.1	6.4	Cn1cc(-c2ccc3cnc(Nc4ccc(-n5cnc(N6CCOCC6)n5)cc4)nc3c2-c2ccccc2)cn1	
8.05	0.22	6.3	Cn1cc(-c2ccc3cnc(Nc4ccc(-n5cnc(N6CCOCC6)n5)cc4)nc3c2-c2cnn(C)c2)cn1	
8.15			c1cc(-c2nccs2)c2nc(Nc3ccc(-n4cnc(N5CCOCC5)n4)cc3)ncc2c1	pIC50 [8]: 7.52
8.40	4.9	9.4	COc1c(-c2cnn(C)c2)ccc2cnc(Nc3ccc(-n4cnc(N5CCOCC5)n4)cc3)nc12	F (Rattus norvegicus [1]): 8%
